Source: ChEMBL document CHEMBL1143425, “Paradoxical growth effect of caspofungin observed on biofilms and planktonic cells of five different Candida species” (2007)
Active and inactive are the calls of the source.

Legend:
Candida tropicalis [1] = assay: Antimicrobial activity against Candida tropicalis BR-A20 grown as planktonic cell after 48 hrs by XTT reduction assay; format: functional
Summary of the method: (§1)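 Planktonic broth microdilution followed CLSI M27-A2, with caspofungin dissolved in water. After 48 h, XTT-menadione was added to each well and plates were incubated 1 h at 35°C in the dark. Cells were pelleted by centrifugation and the supernatant was read at 490 nm. MIC was the lowest concentration giving a 50% drop in metabolic activity versus the drug-free control. PG was ≥20% of drug-free activity above the MIC.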

Candida albicans [2] = assay: Antimicrobial activity against Candida albicans BR-A4 grown as biofilm after 48 hrs by XTT reduction assay; format: functional
Summary of the method: (§2)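 Isolates were grown on Sabouraud agar (30°C, 24 h), then overnight in RPMI 1640 with MOPS, pH 7.0, at 35°C with shaking. Cells were washed and set to ~1 × 10^7 cells/ml, attached 1.5 h at 37°C, and grown 24 h. Biofilms were then exposed to caspofungin in 10 twofold dilutions (2–1,024 μg/ml) for 48 h at 35°C with shaking. Read-out was XTT-menadione, 1 h, 35°C, dark, A490, cell-free blank subtracted. MIC was the 50% drop in activity versus drug-free control. Tested in duplicate.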

Candida albicans [3] = assay: Effect on morphology in Candida albicans grown as biofilm assessed as rounding and clumping at 32 ug/ml after 48 hrs; format: functional, organism-based
Summary of the method: (§3)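 Biofilms formed in RPMI 1640 wells were exposed to caspofungin for 48 h and compared with drug-free control wells. Wells were examined in the plate under an inverted light microscope at ×200 and photographed.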

Candida tropicalis [4] = assay: Antimicrobial activity against Candida tropicalis BR-A18 grown as planktonic cell after 48 hrs by XTT reduction assay; format: functional; summary of the method: as §1
Candida metapsilosis [5] = assay: Antimicrobial activity against Candida metapsilosis BR-A44 grown as biofilm assessed as concentration producing paradoxical growth after 48 hrs by XTT reduction assay; format: functional
Summary of the method: (§4)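 Sabouraud-grown cells were shaken overnight (18 h, 120 rpm, 35°C) in RPMI 1640 with MOPS at pH 7.0, then washed and set at ~1 × 10^7 cells/ml. Attachment lasted 1.5 h at 37°C, and growth ran 24 h before challenge. Caspofungin was added in RPMI at 2–1,024 μg/ml (10 doublings) for 48 h at 35°C with shaking. XTT-menadione was read at 490 nm after 1 h at 35°C in the dark, with blank wells subtracted. MIC was taken as 50% reduction versus drug-free wells, and PG as >50% of control above MIC. Assays were run in duplicate.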

Candida tropicalis [6] = assay: Effect on morphology in Candida tropicalis grown as biofilm assessed as rounding and clumping at 8 ug/ml after 48 hrs; format: functional, organism-based
Summary of the method: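 Overnight RPMI 1640 cultures (MOPS, pH 7.0) were washed and set to about 1 × 10^7 cells/ml, then attached to polystyrene wells for 1.5 h at 37°C at 75 rpm. After 24 h biofilm growth, wells were washed and given doubling caspofungin dilutions (2–1,024 μg/ml in RPMI) for 48 h at 35°C at 75 rpm. Biofilms were viewed in situ by inverted light microscopy at ×200 alongside drug-free wells.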

Candida parapsilosis [7] = assay: Antimicrobial activity against Candida parapsilosis BR-A28 grown as biofilm after 48 hrs by XTT reduction assay; format: functional; details: Lodderomyces parapsilosis; summary of the method: as §2
Candida orthopsilosis [8] = assay: Antimicrobial activity against Candida orthopsilosis BR-A34 grown as planktonic cell after 48 hrs by XTT reduction assay; format: functional; details: Lodderomyces orthopsilosis
Summary of the method: (§5)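 Planktonic cells were tested by CLSI M27-A2 broth microdilution with caspofungin in water, incubated 48 h. XTT-menadione was added to each well, plates were held 1 h at 35°C in the dark and centrifuged, and supernatant absorbance was read at 490 nm. MIC was defined as 50% decrease in metabolic activity versus drug-free control. PG was defined as ≥20% of control activity at concentrations above MIC.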

Candida parapsilosis [9] = assay: Antimicrobial activity against Candida parapsilosis BR-A29 grown as biofilm assessed as concentration producing paradoxical growth after 48 hrs by XTT reduction assay; format: functional
Summary of the method: (§6)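 Clinical isolates were grown overnight (18 h, 35°C, 120 rpm) in RPMI 1640 with MOPS, pH 7.0, then washed and set to ~1 × 10^7 cells/ml. Cells attached for 1.5 h at 37°C, 75 rpm, then biofilms grew 24 h. Caspofungin was given as doubling dilutions of 2–1,024 μg/ml for 48 h at 35°C, 75 rpm. Read-out was XTT-menadione in PBS, 1 h at 35°C in the dark, A490, cell-free blank subtracted. MIC was a 50% drop in activity versus drug-free; PG was >50% of control above MIC. Run in duplicate.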

Candida albicans [10] = assay: Antimicrobial activity against Candida albicans BR-A7 grown as planktonic cell assessed as paradoxical growth after 48 hrs by XTT reduction assay; format: functional, organism-based; summary of the method: as §5
Candida parapsilosis [11] = assay: Antimicrobial activity against Candida parapsilosis BR-A30 grown as biofilm assessed as paradoxical growth after 48 hrs by XTT reduction assay; format: functional, organism-based; summary of the method: as §6
Candida metapsilosis [12] = assay: Antimicrobial activity against Candida metapsilosis BR-A40 grown as biofilm after 48 hrs by XTT reduction assay; format: functional; details: Lodderomyces metapsilosis; summary of the method: as §4
Candida parapsilosis [13] = assay: Antimicrobial activity against Candida parapsilosis BR-A28 grown as biofilm assessed as concentration producing paradoxical growth after 48 hrs by XTT reduction assay; format: functional; summary of the method: as §6
Candida metapsilosis [14] = assay: Antimicrobial activity against Candida metapsilosis BR-A43 grown as planktonic cell assessed as paradoxical growth after 48 hrs by XTT reduction assay; format: functional, organism-based; summary of the method: as §5
Candida metapsilosis [15] = assay: Antimicrobial activity against Candida metapsilosis BR-A44 grown as planktonic cell assessed as paradoxical growth after 48 hrs by XTT reduction assay; format: functional, organism-based; summary of the method: as §5
Candida metapsilosis [16] = assay: Antimicrobial activity against Candida metapsilosis BR-A42 grown as biofilm assessed as concentration producing paradoxical growth after 48 hrs by XTT reduction assay; format: functional; summary of the method: as §4
Candida orthopsilosis [17] = assay: Effect on morphology in Candida orthopsilosis grown as biofilm assessed as rounding and clumping at 32 ug/ml after 48 hrs; format: functional, organism-based; summary of the method: as §3
Candida albicans [18] = assay: Antimicrobial activity against Candida albicans BR-A2 grown as planktonic cell assessed as concentration producing paradoxical growth after 48 hrs by XTT reduction assay; format: functional; summary of the method: as §5
Candida parapsilosis [19] = assay: Antimicrobial activity against Candida parapsilosis BR-A25 grown as planktonic cell after 48 hrs by XTT reduction assay; format: functional; details: Lodderomyces parapsilosis
Summary of the method: (§7)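 Planktonic broth microdilution followed CLSI M27-A2, with caspofungin dissolved in water. After 48 h, XTT-menadione was added to the wells and plates were kept 1 h at 35°C in the dark. Plates were then centrifuged and supernatant A490 was read. MIC was the lowest concentration giving a 50% decrease in metabolic activity versus drug-free control. Paradoxical growth was defined as ≥20% of control activity above the MIC.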

Candida orthopsilosis [20] = assay: Antimicrobial activity against Candida orthopsilosis BR-A36 grown as biofilm after 48 hrs by XTT reduction assay; format: functional; details: Lodderomyces orthopsilosis; summary of the method: as §2
Candida parapsilosis [21] = assay: Antimicrobial activity against Candida parapsilosis 22019 grown as planktonic cell after 48 hrs by XTT reduction assay; format: functional; details: Lodderomyces parapsilosis, 22019, 48 h; summary of the method: as §7
Candida orthopsilosis [22] = assay: Antimicrobial activity against Candida orthopsilosis BR-A35 grown as planktonic cell assessed as paradoxical growth after 48 hrs by XTT reduction assay; format: functional, organism-based; summary of the method: as §5
Candida parapsilosis [23] = assay: Antimicrobial activity against Candida parapsilosis BR-A25 grown as biofilm after 48 hrs by XTT reduction assay; format: functional; details: Lodderomyces parapsilosis; summary of the method: as §2
Candida orthopsilosis [24] = assay: Antimicrobial activity against Candida orthopsilosis BR-A36 grown as planktonic cell after 48 hrs by XTT reduction assay; format: functional; details: Lodderomyces orthopsilosis; summary of the method: as §5
Candida parapsilosis [25] = assay: Antimicrobial activity against Candida parapsilosis BR-A28 grown as planktonic cell assessed as paradoxical growth after 48 hrs by XTT reduction assay; format: functional, organism-based; summary of the method: as §1

CC[C@H](C)C[C@H](C)CCCCCCCCC(=O)N[C@H]1C[C@@H](O)[C@@H](NCCN)NC(=O)[C@@H]2[C@@H](O)CCN2C(=O)[C@H]([C@H](O)CCN)NC(=O)[C@H]([C@H](O)[C@@H](O)c2ccc(O)cc2)NC(=O)[C@@H]2C[C@@H](O)CN2C(=O)[C@H]([C@@H](C)O)NC1=O [CASPOFUNGIN]
2 µg/mL: MIC (Candida albicans [2]) | MIC (Candida parapsilosis [7]) | MIC (Candida metapsilosis [12]) | MIC (Candida parapsilosis [19]) | MIC (Candida orthopsilosis [20]) | MIC (Candida parapsilosis [21]) | MIC (Candida parapsilosis [23])
active: Activity (Candida albicans [3]) | Activity (Candida tropicalis [6]) | Activity (Candida albicans [10]) | Activity (Candida parapsilosis [11]) | Activity (Candida orthopsilosis [17])
16 µg/mL: Activity (Candida metapsilosis [5]) | Activity (Candida parapsilosis [9]) | Activity (Candida parapsilosis [13]) | Activity (Candida albicans [18])
1 µg/mL: MIC (Candida orthopsilosis [8]) | MIC (Candida orthopsilosis [24])
0.5 µg/mL: MIC (Candida tropicalis [1]) | MIC (Candida tropicalis [4])
inactive: Activity (Candida metapsilosis [14]) | Activity (Candida metapsilosis [15]) | Activity (Candida orthopsilosis [22]) | Activity (Candida parapsilosis [25])
32 µg/mL: Activity (Candida metapsilosis [16])
